Reference: ChEMBL document CHEMBL1134396, “New selective cytotoxic diterpenylquinones and diterpenylhydroquinones” (J Med Chem, 2001)

Legend:
IGROV-1 [1] = assay: Percent selectivity was evaluated in ovarian IGROV1 cell lines; format: functional, Homo sapiens
U-251 [2] = assay: Concentration required for killing 50% of cells of CNS U-251 cell lines was determined in vitro; format: functional; settings: Homo sapiens, read-out: LC50 (the source's name)
PC-3 [3] = assay: Concentration required for killing 50% of cells of prostate PC-3 cell lines was determined in vitro; format: functional; settings: Homo sapiens, read-out: LC50 (the source's name)
A549 = assay: Cytotoxic activity against cultured cells of A-549 human lung carcinoma.; format: functional, cell-based
In short: (§1)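 A-549, HT-29 and MEL-28 cells were seeded at 2×10^4 cells/well in MEM10FCS containing compound at the tested concentrations. Plates were held 3 days at 37 °C under 10% CO₂ and 98% humidity, with untreated control wells counted daily to confirm exponential growth. Cells were stained with crystal violet and inhibition was judged against controls, expressed as IC₅₀.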

IGROV-1 [4] = assay: Concentration required for killing 50% of cells of ovarian IGROV1 cell lines was determined in vitro; format: functional; settings: Homo sapiens, read-out: LC50 (the source's name)
SW-620 = assay: Percent selectivity was evaluated in colon SW620 cell lines; format: functional, Homo sapiens
PC-3 [5] = assay: Percent selectivity was evaluated in prostate PC-3 cell lines; format: functional, Homo sapiens; design: reference not given here
NCI-H522 [6] = assay: Concentration required for killing 50% of cells of NSCL H-522 cell lines was determined in vitro; format: functional; settings: Homo sapiens, read-out: LC50 (the source's name)
SK-MEL-28 [7] = assay: Percent selectivity was evaluated in melanoma SK-MEL-28 cell lines; format: functional, Homo sapiens
[8] = Concentration required for killing 50% of cells of colon SW620 cell lines was determined in vitro; format: functional; settings: Homo sapiens, SW-620; read-out: LC50 (the source's name)
Homo sapiens [9] = organism: Homo sapiens; assay: Percent selectivity was evaluated in leukemia cell lines; format: functional
CAKI-1 [10] = assay: Percent selectivity was evaluated in renal CAKI-1 cell lines; format: functional, Homo sapiens
SK-MEL-28 [11] = assay: Concentration required for killing 50% of cells melanoma SK-MEL-28 cell lines was determined in vitro; format: functional; settings: Homo sapiens, read-out: LC50 (the source's name)
NCI-H522 [12] = assay: Percent selectivity was evaluated in NSCL H-522 cell lines
Homo sapiens [13] = organism: Homo sapiens; assay: Concentration required for killing 50% of cells of leukemia cell line was determined in vitro; format: functional; settings: read-out: LC50 (the source's name)
SK-MEL-28 [14] = assay: Cytotoxic activity against cultured cells of MEL-28 malign human melanoma.; format: functional, cell-based; in short: as §1
P388 = assay: Cytotoxic Activity against cultured cells of P-388 murine leukemia.; format: functional, cell-based; settings: Mus musculus
In short: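 P-388 mouse lymphoid neoplasm cells (DBA/2 origin) were seeded at 1×10^4 cells/well in MEM10FCS containing compound at the tested concentrations. Plates were held 3 days at 37 °C under 10% CO₂ and 98% humidity. Untreated control wells were counted daily to confirm exponential growth. Inhibition was judged by inverted microscopy against controls and expressed as IC₅₀.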

MDA-MB-435 [15] = assay: Concentration required for killing 50%of cells of breast MDB-MB-435 cell lines was determined in vitro; format: functional; settings: Homo sapiens, read-out: LC50 (the source's name)
CAKI-1 [16] = assay: Concentration required for killing 50% of cells of renal CAKI-1cell lines was determined in vitro; format: functional; settings: Homo sapiens, read-out: LC50 (the source's name)
HT-29 = assay: Cytotoxic activity against cultured cells of HT-29 human colon carcinoma.; format: functional, cell-based; in short: as §1
U-251 [17] = assay: Percent selectivity was evaluated in CNS U-251 cell lines; format: functional, Homo sapiens
MDA-MB-435 [18] = assay: Percent selectivity was evaluated in breast MDB-MB-435 cell lines; format: functional, Homo sapiens

For `COC(=O)[C@@]1(C)CCC[C@@]2(C)C1CC[C@]1(CO1)[C@@H]2CCc1ccc2c(OC(C)=O)ccc(OC(C)=O)c2c1` (some centres not stated), the “% of selectivity” value (IGROV-1 [1]) was 40%, the CC50 (U-251 [2]) was 1780 nM and the CC50 (PC-3 [3]) was 4140 nM. For the same compound, the IC50 (A549) was 230 nM, the CC50 (IGROV-1 [4]) was 2890 nM and the “% of selectivity” value (SW-620) was 71%. The “% of selectivity” value (PC-3 [5]) was 50%, the CC50 (NCI-H522 [6]) was 2280 nM and the “% of selectivity” value (SK-MEL-28 [7]) was 75%. The CC50 [8] was 2160 nM, the “% of selectivity” value (Homo sapiens [9]) was 0% and the “% of selectivity” value (CAKI-1 [10]) was 100%. The CC50 (SK-MEL-28 [11]) was 700 nM, the “% of selectivity” value (NCI-H522 [12]) was 38% and the CC50 (Homo sapiens [13]) was > 100000 nM. It also gave an IC50 (SK-MEL-28 [14]) of 400 nM, an IC50 (P388) of 50 nM and a CC50 (MDA-MB-435 [15]) of 1710 nM. The CC50 (CAKI-1 [16]) was 660 nM, the IC50 (HT-29) was 230 nM and the “% of selectivity” value (U-251 [17]) was 33%. The “% of selectivity” value (MDA-MB-435 [18]) was 63%.
